Measured values from ChEMBL document CHEMBL1125112, “Antitumor imidazotetrazines. 20. Preparation of the 8-acid derivative of mitozolomide and its utility in the preparation of active antitumor agents” (1990).

Assays:
Type in all cases: functional
[1] = test system: L1210; test: In vivo antitumor activity against the L1210 leukemia cell line in mouse species B6D2F1 after peroral administration (inoculum cells-10E5,iv) at the dose of 200 mg/kg; conditions: route oral
[2] = test system: L1210; test: In vivo antitumor activity against the L1210 leukemia cell line in mouse species B6D2F1 after peroral administration (inoculum cells-10E5,iv) at the dose of 100 mg/kg; conditions: route oral
[3] = test system: L1210; test: In vivo antitumor activity against the L1210 leukemia cell line in mouse species B6D2F1 after peroral administration (inoculum cells-10E5,iv) at the dose of 100 mg/kg on 7th day; conditions: route oral
Summary of the method: (§1)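 B6D2F1 mice were inoculated with 10^5 L1210 leukemia cells, ip or iv as the line states. Compound was given orally as a suspension in 1% (carboxymethyl)cellulose in water, dosed on day 1 or 3, over 28–39 days. T/C% = mean death day of treated/mean death day of controls. Survivors to the end were counted in groups of 7–8.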

[4] = test system: L1210; test: In vivo antitumor activity against the L1210 leukemia cell line in mouse species B6D2F1 after peroral administration (inoculum cells-10E5,iv) at the dose of 200 mg/kg on 7th day; conditions: route oral; summary of the method: as §1
[5] = test system: L1210; test: In vivo antitumor activity against the L1210 leukemia cell line in mouse species B6D2F1 after peroral administration (inoculum cells-10E5,iv) at the dose of 50 mg/kg; conditions: route oral
[6] = test system: L1210; test: In vivo antitumor activity against the L1210 leukemia cell line in mouse species B6D2F1 after peroral administration (inoculum cells-10E5,iv) at the dose of 50 mg/kg on 7th day; conditions: route oral; summary of the method: as §1
[7] = test system: L1210; test: In vivo antitumor activity against the L1210 leukemia cell line in mouse species B6D2F1 after peroral administration (inoculum cells-10E5,ip at the dose of 160 mg/kg; conditions: route oral
[8] = test system: L1210; test: In vivo antitumor activity against the L1210 leukemia cell line in mouse species B6D2F1 after peroral administration (inoculum cells-10E5,ip) at the dose of 320 mg/kg; conditions: route oral
[9] = test system: L1210; test: In vivo antitumor activity against the L1210 leukemia cell line in mouse species B6D2F1 after peroral administration (inoculum cells-10E5,ip) at the dose of 40 mg/kg; conditions: route oral
[10] = test system: L1210; test: In vivo antitumor activity against the L1210 leukemia cell line in mouse species B6D2F1 after peroral administration (inoculum cells-10E5,ip) at the dose of 80 mg/kg; conditions: route oral
[11] = test system: L1210; test: In vivo antitumor activity against the L1210 leukemia cell line in mouse species B6D2F1 after peroral administration (inoculum cells-10E5,ip)at the dose of 320 mg/kg on 7th day; conditions: route oral; summary of the method: as §1
[12] = test system: L1210; test: In vivo antitumor activity against the L1210 leukemia cell line in mouse species B6D2F1 after peroral administration (inoculum cells-10E5,ip) at the dose of 80 mg/kg on 8th day; conditions: route oral; summary of the method: as §1
[13] = test system: L1210; test: In vivo antitumor activity against the L1210 leukemia cell line in mouse species B6D2F1 after peroral administration (inoculum cells-10E5,ip) at the dose of 160 mg/kg on 8th day; conditions: route oral; summary of the method: as §1
[14] = test system: L1210; test: In vivo antitumor activity against the L1210 leukemia cell line in mouse species B6D2F1 after peroral administration (inoculum cells-10E5,ip) at the dose of 40 mg/kg on 8th day; conditions: route oral; summary of the method: as §1
[15] = test system: TLX-5; test: (§2) In vivo antitumor activity against the TLX5 lymphoma cell line in mouse species CBA/CA after intraperitoneal administration (inoculum cells-2x10E5,sc) at the dose of 160 mg/kg on 5th day
Summary of the method: (§3)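 CBA/CA mice were inoculated with 2 × 10^5 TLX5 lymphoma cells. Drug given intraperitoneally in 10% Me2SO in arachis oil, 5 mice per dose, and the experiment lasted 60 days. Survivors at 60 days were recorded. T/C % = mean death day of treated animals / mean death day of control animals.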

[16] = test system: TLX-5; test: (§4) In vivo antitumor activity against the TLX5 lymphoma cell line in mouse species CBA/CA after intraperitoneal administration (inoculum cells-2x10E5,sc) at the dose of 20 mg/kg; summary of the method: as §3
[17] = test system: TLX-5; test: In vivo antitumor activity against the TLX5 lymphoma cell line in mouse species CBA/CA after intraperitoneal administration (inoculum cells-2x10E5,sc) at the dose of 320 mg/kg; summary of the method: as §3
[18] = test system: TLX-5; test: In vivo antitumor activity against the TLX5 lymphoma cell line in mouse species CBA/CA after intraperitoneal administration (inoculum cells-2x10E5,sc) at the dose of 40 mg/kg; summary of the method: as §3
[19] = test system: TLX-5; test: In vivo antitumor activity against the TLX5 lymphoma cell line in mouse species CBA/CA after intraperitoneal administration (inoculum cells-2x10E5,sc) at the dose of 80 mg/kg; summary of the method: as §3
[20] = test system: TLX-5; test: (§5) In vivo antitumor activity against the TLX5 lymphoma cell line in mouse species CBA/CA after intraperitoneal administration (inoculum cells-2x10E5,sc) at the dose of 160 mg/kg
Summary of the method: (§6)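 CBA/CA mice were implanted sc with 2 × 10^5 TLX5 lymphoma cells. Compound was given ip on day 3 in 10% Me2SO in arachis oil, over 60 days, in groups of 5. T/C% = mean death day of treated/mean death day of controls. Survivors to day 60 were counted.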

[21] = test system: TLX-5; test: In vivo antitumor activity against the TLX5 lymphoma cell line in mouse species CBA/CA after intraperitoneal administration (inoculum cells-2x10E5,sc) at the dose of 20 mg/kg on 5th day
[22] = test system: TLX-5; test: In vivo antitumor activity against the TLX5 lymphoma cell line in mouse species CBA/CA after intraperitoneal administration (inoculum cells-2x10E5,sc) at the dose of 320 mg/kg on 5th day
[23] = test system: TLX-5; test: In vivo antitumor activity against the TLX5 lymphoma cell line in mouse species CBA/CA after intraperitoneal administration (inoculum cells-2x10E5,sc) at the dose of 40 mg/kg on 5th day
[24] = test system: TLX-5; test: In vivo antitumor activity against the TLX5 lymphoma cell line in mouse species CBA/CA after intraperitoneal administration (inoculum cells-2x10E5,sc) at the dose of 80 mg/kg on 5th day
[25] = test system: TLX-5; test: In vivo antitumor activity against the TLX5 lymphoma cell line in mouse species CBA/CA after intraperitoneal administration (inoculum cells-2x10E5,sc) at the dose of 10 mg/kg
[26] = test system: TLX-5; test: In vivo antitumor activity against the TLX5 lymphoma cell line in mouse species CBA/CA after intraperitoneal administration (inoculum cells-2x10E5,sc) at the dose of 10 mg/kg on 5th day
[27] = test system: TLX-5; test: as §2; remark: listed apart in the source
[28] = test system: TLX-5; test: as §5; summary of the method: as §3; remark: listed apart in the source
[29] = test system: TLX-5; test: In vivo antitumor activity against the TLX5 lymphoma cell line in mouse species CBA/CA after intraperitoneal administration (inoculum cells-2x10E5,sc) at the dose of 640 mg/kg; summary of the method: as §3
[30] = test system: TLX-5; test: In vivo antitumor activity against the TLX5 lymphoma cell line in mouse species CBA/CA after intraperitoneal administration (inoculum cells-2x10E5,sc) at the dose of 640 mg/kg on 5th day
[31] = test system: L1210; test: In vivo antitumor activity against the L1210 leukemia cell line in mouse species B6D2F1 after peroral administration (inoculum cells-10E5,iv) at the dose of 10 mg/kg on 7th day; conditions: route oral
[32] = test system: L1210; test: In vivo antitumor activity against the L1210 leukemia cell line in mouse species B6D2F1 after peroral administration (inoculum cells-10E5,iv) at the dose of 5 mg/kg on 7th day; conditions: route oral
[33] = test system: TLX-5; test: as §4; summary of the method: as §6; remark: listed apart in the source
[34] = test system: TLX-5; test: In vivo antitumor activity against the TLX5 lymphoma cell line in mouse species CBA/CA after intraperitoneal administration (inoculum cells-2x10E5,sc) at the dose of 5 mg/kg on 5th day
[35] = test system: L1210; test: In vivo antitumor activity against the L1210 leukemia cell line in mouse species B6D2F1 after peroral administration (inoculum cells-10E5,iv) at the dose of 20 mg/kg on 7th day; conditions: route oral; summary of the method: as §1

| SMILES | T/C [16] [%] | T/C [17] [%] | T/C [18] [%] | T/C [19] [%] | Survivors [21] | Survivors [22] | Survivors [23] | Survivors [24] | Survivors [27] | other results |
| --- | --- | --- | --- | --- | --- | --- | --- | --- | --- | --- |
| O=C(NO)c1ncn2c(=O)n(CCCl)nnc12 |  |  |  |  |  |  |  |  |  | T/C [1]: 218%; T/C [2]: 187%; Survivors [3]: 0; Survivors [4]: 0 |
| O=C(NOCc1ccccc1)c1ncn2c(=O)n(CCCl)nnc12 |  |  |  |  |  |  |  |  |  | T/C [1]: 98%; T/C [2]: 98%; T/C [5]: 98%; Survivors [3]: 0; Survivors [4]: 0; Survivors [6]: 0 |
| O=C(O)c1ncn2c(=O)n(CCCl)nnc12 | 102 | 223 | 103 | 106 | 0 | 0 | 0 | 0 |  | T/C [7]: 107%; T/C [8]: 106%; T/C [9]: 102%; T/C [10]: 101%; Survivors [11]: 0; Survivors [12]: 0; Survivors [13]: 0; Survivors [14]: 0; T/C [15]: 108%; Survivors [20]: 0 |
| [N-]=[N+]=NC(=O)c1ncn2c(=O)n(CCCl)nnc12 | 97 |  | 96 | 106 | 0 |  | 0 | 0 | 0 | T/C [25]: 101%; Survivors [26]: 0 |
| COC(=O)c1ncn2c(=O)n(CCCl)nnc12 | 106 | 140 | 110 | 110 | 0 | 0 | 0 | 0 | 0 | T/C [28]: 123% |
| CCOC(=O)CNC(=O)c1ncn2c(=O)n(CCCl)nnc12 |  | 114 |  | 96 |  | 0 |  | 0 | 0 | T/C [28]: 105%; T/C [29]: 139%; Survivors [30]: 0 |
| O=C(Nc1ccccc1)c1ncn2c(=O)n(CCCl)nnc12 |  |  |  |  | 0 | 0 | 0 | 0 | 0 |  |
| NC(=O)c1ncn2c(=O)n(CCCl)nnc12 [MITOZOLOMIDE] |  |  |  |  |  |  |  |  |  | Survivors [31]: 0; Survivors [32]: 0; Survivors [26]: 0; Survivors [33]: 0; Survivors [34]: 0; Survivors [35]: 0 |
